Experimental data taken from ChEMBL document CHEMBL4321820, “Identification and Optimization of Mechanism-Based Fluoroallylamine Inhibitors of Lysyl Oxidase-like 2/3” (J Med Chem, 2019).

How the values were obtained:
Mus musculus = assay: Effect on plasma ALT level in CCl4-induced BALB/c mouse model of liver fibrosis at 5 to 15 mg/kg, po administered once daily at week 4 to 6; assay type: ADME, organism-based; details: in vivo
Summary of the method: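 CCl4 liver fibrosis in female BALB/c mice: CCl4 i.p. (1 mL/kg 25% in olive oil) twice weekly for 6 weeks, sacrifice 48 h after final injection. Oral once-daily dosing weeks 1-6 or weeks 4-6; imatinib 50 mg/kg daily weeks 1-6. ALT and AST measured in plasma.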

Lysyl oxidase homolog 1 = target: T1, Lysyl oxidase homolog 1 (Homo sapiens, UniProt Q08397); assay: Inhibition of recombinant human LOXL1 using putrescine as substrate preincubated with enzyme for 30 mins followed by substrate addition and measured every 2.5 mins for 30 mins by Amplex-Red oxidation assay
T1 sequence (Q08397 whole entry): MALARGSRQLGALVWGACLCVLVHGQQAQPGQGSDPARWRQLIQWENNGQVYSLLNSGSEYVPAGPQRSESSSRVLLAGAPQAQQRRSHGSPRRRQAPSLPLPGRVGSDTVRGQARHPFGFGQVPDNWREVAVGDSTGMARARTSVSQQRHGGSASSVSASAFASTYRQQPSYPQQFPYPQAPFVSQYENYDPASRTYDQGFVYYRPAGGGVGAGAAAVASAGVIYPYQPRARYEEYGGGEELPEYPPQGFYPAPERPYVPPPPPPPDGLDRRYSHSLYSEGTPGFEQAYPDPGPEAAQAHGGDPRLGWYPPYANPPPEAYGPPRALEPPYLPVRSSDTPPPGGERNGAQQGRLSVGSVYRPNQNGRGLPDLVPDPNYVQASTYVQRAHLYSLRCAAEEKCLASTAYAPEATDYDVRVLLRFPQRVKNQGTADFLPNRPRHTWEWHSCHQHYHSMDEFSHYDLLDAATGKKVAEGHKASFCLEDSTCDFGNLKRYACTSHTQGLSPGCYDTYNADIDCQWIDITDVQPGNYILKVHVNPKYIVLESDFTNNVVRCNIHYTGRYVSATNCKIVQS
Summary of the method: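 Recombinant human LOXL1 expressed and purified from cDNA; 30 min preincubation with compound at 37 °C in urea/borate buffer, then Amplex Red/HRP with 10 mM putrescine; H2O2 fluorescence read every 2.5 min for 30 min at 37 °C.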

[1] = Stability in rat plasma assessed as half life
Lysyl oxidase homolog 3 = target: T2, Lysyl oxidase homolog 3 (Homo sapiens, UniProt P58215); assay: Inhibition of recombinant C-terminal His-tagged human LOXL3 (1 to 753 residues) expressed in CHO cells using putrescine as substrate preincubated with enzyme for 30 mins followed by substrate addition and measured every 2.5 mins for 30 mins by Amplex-Red oxidation assay
T2 sequence (P58215 whole entry): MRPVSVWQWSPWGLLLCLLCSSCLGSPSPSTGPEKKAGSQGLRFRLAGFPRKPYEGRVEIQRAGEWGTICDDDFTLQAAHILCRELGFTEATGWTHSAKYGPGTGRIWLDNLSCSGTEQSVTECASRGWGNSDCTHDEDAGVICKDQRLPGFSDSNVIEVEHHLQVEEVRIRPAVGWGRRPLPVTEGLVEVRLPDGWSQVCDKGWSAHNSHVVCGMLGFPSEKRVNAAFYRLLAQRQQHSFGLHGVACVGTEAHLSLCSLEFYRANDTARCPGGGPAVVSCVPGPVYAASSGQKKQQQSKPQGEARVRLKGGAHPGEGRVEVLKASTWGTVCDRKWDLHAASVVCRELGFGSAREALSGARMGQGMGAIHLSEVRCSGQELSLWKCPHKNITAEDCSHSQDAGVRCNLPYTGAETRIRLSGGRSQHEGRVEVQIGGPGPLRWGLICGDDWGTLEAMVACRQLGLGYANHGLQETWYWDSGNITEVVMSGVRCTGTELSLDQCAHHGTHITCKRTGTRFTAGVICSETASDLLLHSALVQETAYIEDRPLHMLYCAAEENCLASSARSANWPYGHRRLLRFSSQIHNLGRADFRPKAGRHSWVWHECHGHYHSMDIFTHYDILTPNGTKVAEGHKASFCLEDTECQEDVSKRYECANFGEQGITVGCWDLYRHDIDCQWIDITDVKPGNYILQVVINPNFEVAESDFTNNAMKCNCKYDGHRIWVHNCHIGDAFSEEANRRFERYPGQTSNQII
Summary of the method: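 Recombinant human LOXL3 or LOXL4 preincubated 30 min at 37 °C with compound in 1.2 M urea/50 mM borate pH 8.2, then Amplex Red (120 µM)/HRP (1.5 U/mL) with 2 mM putrescine; fluorescence read every 2.5 min for 30 min.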

Lysyl oxidase homolog 2 = target: T3, Lysyl oxidase homolog 2 (Homo sapiens, UniProt Q9Y4K0); assay: Inhibition of recombinant human C-terminal His-tagged […] (1-774 residues) expressed in mouse myeloma cells assessed as inhibition of collagen oxidation measured every 1 min for 3 hrs by Amplex-Red oxidation assay; assay type: cell-based
T3 sequence (Q9Y4K0 whole entry): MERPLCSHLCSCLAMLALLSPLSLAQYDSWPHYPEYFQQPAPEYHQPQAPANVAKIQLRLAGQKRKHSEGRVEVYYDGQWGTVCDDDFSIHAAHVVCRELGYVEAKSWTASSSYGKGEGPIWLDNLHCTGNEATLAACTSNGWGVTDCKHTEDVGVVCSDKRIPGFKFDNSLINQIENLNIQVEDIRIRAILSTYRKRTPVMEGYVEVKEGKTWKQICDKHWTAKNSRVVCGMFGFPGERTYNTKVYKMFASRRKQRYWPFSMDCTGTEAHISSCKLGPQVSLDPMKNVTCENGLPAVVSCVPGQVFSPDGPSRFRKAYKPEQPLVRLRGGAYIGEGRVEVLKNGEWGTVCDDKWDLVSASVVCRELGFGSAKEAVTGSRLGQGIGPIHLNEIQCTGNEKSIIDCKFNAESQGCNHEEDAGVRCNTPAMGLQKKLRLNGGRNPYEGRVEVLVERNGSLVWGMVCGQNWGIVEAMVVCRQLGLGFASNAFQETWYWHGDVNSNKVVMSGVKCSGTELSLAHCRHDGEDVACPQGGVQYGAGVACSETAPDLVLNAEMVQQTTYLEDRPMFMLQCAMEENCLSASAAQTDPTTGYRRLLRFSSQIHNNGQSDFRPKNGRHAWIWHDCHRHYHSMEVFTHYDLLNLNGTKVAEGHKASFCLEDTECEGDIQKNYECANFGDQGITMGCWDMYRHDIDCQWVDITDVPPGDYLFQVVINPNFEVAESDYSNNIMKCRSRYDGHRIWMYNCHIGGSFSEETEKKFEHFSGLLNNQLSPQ
Summary of the method: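 Rat tail type I collagen (1.5 mg/mL in 50 mM borate pH 8.2) combined with rhLOXL2 with or without inhibitor (BAPN 100 µM control). Amplex Red (120 µM)/HRP (1.5 U/mL) mix added. Fluorescence read every 1 min for 3 h at 37 °C; slope from the linear 20-40 min phase used for IC50.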

[2] = Stability in rat plasma assessed as half life; assay type: ADME, cell-free

Compound	Activity (Mus musculus)	IC50 (Lysyl oxidase homolog 1)	half-life [1]	IC50 (Lysyl oxidase homolog 3)	IC50 (Lysyl oxidase homolog 2)	half-life [2]
CCOC(=O)c1ccc2c(c1)c(-c1cccc(S(=O)(=O)N(C)C)c1)c(C)n2C/C(F)=C/CN.Cl	Non-Toxic					
Cc1c(-c2cccc(S(=O)(=O)N(C)C)c2)c2cc(C(=O)O)ccc2n1C/C(F)=C/CN.Cl		2.26 µM	> 2 h	0.016 µM	0.013 µM	> 2 h
